Laboratory results: ChEMBL document CHEMBL1137728, “Synthesis of novel thiazolone-based compounds containing pyrazoline moiety and evaluation of their anticancer activity” (2009)

Experiments:
Type in all cases: functional
[1] = Anticancer activity against human NCI60 cells assessed as cell growth at 10 uM after 48 hrs by SRB assay; details: NCI60, 48 h, read-out: Activity
Method in brief: (§1)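 US NCI one-dose screen across about 60 human tumour cell lines. A single concentration of 10^-5 M was applied with 48 h continuous exposure. The end point was sulforhodamine B protein staining, read spectrophotometrically. Results are given as percent growth of treated cells relative to untreated controls.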

CCRF-CEM [2] = experiment: Anticancer activity against human CCRF-CEM cells assessed as cell growth at 10 uM after 48 hrs by SRB assay; details: read-out: Activity; method in brief: as §1
HL-60(TB) = experiment: Anticancer activity against human HL-60(TB) cells assessed as cell growth at 10 uM after 48 hrs by SRB assay; details: HL-60, 48 h, read-out: Activity
Method in brief: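 Single-dose NCI-60 screen: 10^-5 M added to culture, 48 h incubation; endpoint by sulforhodamine B protein staining read spectrophotometrically; reported as percent growth of treated cells versus untreated control cells.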

HCT-15 = experiment: Growth inhibition of human HCT15 cells after 48 hrs by SRB assay; details: HCT-15, 48 h
Method in brief: (§2)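 NCI five-dose screen across about 60 human tumour cell lines, at 10-fold dilutions from 10^-4 to 10^-8 M with 48 h continuous exposure, read by SRB. Percent growth used time-zero, untreated control and treated absorbances. GI50 was the concentration giving 50% lower net protein increase than controls. Values beyond the tested range were reported as more or less than the maximum or minimum concentration.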

KM12 = experiment: Growth inhibition of human KM12 cells after 48 hrs by SRB assay; details: KM12, 48 h; method in brief: as §2
U-251 = experiment: Growth inhibition of human U251 cells after 48 hrs by SRB assay; details: U-251, 48 h; method in brief: as §2
UACC-62 = experiment: Growth inhibition of human UACC62 cells after 48 hrs by SRB assay; details: UACC-62, 48 h; method in brief: as §2
IGROV-1 = experiment: Growth inhibition of human IGROV1 cells after 48 hrs by SRB assay; details: IGROV-1, 48 h; method in brief: as §2
786-0 = experiment: Growth inhibition of human 786-0 cells after 48 hrs by SRB assay; details: 786-0, 48 h; method in brief: as §2
SN12C = experiment: Growth inhibition of human SN12C cells after 48 hrs by SRB assay; method in brief: as §2
NCI/ADR-RES = experiment: Growth inhibition of human NCI/ADR-RES cells after 48 hrs by SRB assay; method in brief: as §2
CCRF-CEM [3] = experiment: Growth inhibition of human CCRF-CEM cells after 48 hrs by SRB assay; method in brief: as §2
[4] = Growth inhibition of human […] cells after 48 hrs by SRB assay; method in brief: as §2
HOP-62 = experiment: Growth inhibition of human HOP62 cells after 48 hrs by SRB assay; details: HOP-62, 48 h; method in brief: as §2
HOP-92 = experiment: Growth inhibition of human HOP92 cells after 48 hrs by SRB assay; details: HOP-92, 48 h; method in brief: as §2

With `O=C1N=C(N2N=C(c3ccccc3)CC2c2ccccc2O)S/C1=C\c1ccc(Cl)cc1` (centres undefined) the growth at 10 µM [1] was 98.3% and the growth at 10 µM (CCRF-CEM [2]) was -25%.

`O=C1N=C(N2N=C(c3ccccc3)CC2c2ccccc2O)CS1` (centres undefined) showed a growth at 10 µM [1] of 83.6% and a growth at 10 µM (CCRF-CEM [2]) of -5.39%.

For `O=C1N=C(N2N=C(c3ccccc3)CC2c2ccccc2O)S/C1=C\c1cccc(Br)c1` (centres undefined), the growth at 10 µM [1] was 88.6% and the growth at 10 µM (HL-60(TB)) was -54%.

`O=C1N=C(N2N=C(c3ccccc3)CC2c2ccccc2O)/C(=C/c2ccccc2)S1` (centres undefined) showed a GI50 (HCT-15) of 1.51 µM, a TGI (HCT-15; read-out: pTGI (converted)) of 2.95 µM and a GI50 (KM12) of 1.62 µM. For the same compound, the TGI (KM12; read-out: pTGI (converted)) was 4.47 µM, the GI50 (U-251) was 1.55 µM and the TGI (U-251; read-out: pTGI (converted)) was 2.88 µM. The GI50 (UACC-62) was 1.62 µM, the TGI (UACC-62; read-out: pTGI (converted)) was 2.95 µM and the GI50 (IGROV-1) was 2 µM. The TGI (IGROV-1; read-out: pTGI (converted)) was 4.47 µM, the GI50 (786-0) was 1.82 µM and the TGI (786-0; read-out: pTGI (converted)) was 3.89 µM. The GI50 (SN12C) was 1.7 µM, the TGI (SN12C; read-out: pTGI (converted)) was 3.09 µM and the GI50 (NCI/ADR-RES) was 1.82 µM. The GI50 (CCRF-CEM [3]) was 1.91 µM, the TGI (CCRF-CEM [3]; read-out: pTGI (converted)) was 4.57 µM and the GI50 [4] was 1.55 µM. The TGI ([4]; read-out: pTGI (converted)) was 3.24 µM, the GI50 (HOP-62) was 1.62 µM and the TGI (HOP-62; read-out: pTGI (converted)) was 3.47 µM. For the same compound, the GI50 (HOP-92) was 1.55 µM and the TGI (HOP-92; read-out: pTGI (converted)) was 4.47 µM.
